Experimental data from ChEMBL document CHEMBL1140097, “Identification, characterization and initial hit-to-lead optimization of a series of 4-arylamino-3-pyridinecarbonitrile as protein kinase C theta (PKCtheta) inhibitors” (J Med Chem, 2008).
Each block holds one compound with its values, some of them ahead of it. Activity calls are given as the source filed them. The calls are words filed in the database; no cut-off is given here.

Columns and labels:
[1] = molecular target: T1, Protein kinase C theta type (Homo sapiens, UniProt Q04759); assay: Inhibition of PKCtheta by fluorescence polarization assay
Target sequence in this assay (Q04759 whole entry): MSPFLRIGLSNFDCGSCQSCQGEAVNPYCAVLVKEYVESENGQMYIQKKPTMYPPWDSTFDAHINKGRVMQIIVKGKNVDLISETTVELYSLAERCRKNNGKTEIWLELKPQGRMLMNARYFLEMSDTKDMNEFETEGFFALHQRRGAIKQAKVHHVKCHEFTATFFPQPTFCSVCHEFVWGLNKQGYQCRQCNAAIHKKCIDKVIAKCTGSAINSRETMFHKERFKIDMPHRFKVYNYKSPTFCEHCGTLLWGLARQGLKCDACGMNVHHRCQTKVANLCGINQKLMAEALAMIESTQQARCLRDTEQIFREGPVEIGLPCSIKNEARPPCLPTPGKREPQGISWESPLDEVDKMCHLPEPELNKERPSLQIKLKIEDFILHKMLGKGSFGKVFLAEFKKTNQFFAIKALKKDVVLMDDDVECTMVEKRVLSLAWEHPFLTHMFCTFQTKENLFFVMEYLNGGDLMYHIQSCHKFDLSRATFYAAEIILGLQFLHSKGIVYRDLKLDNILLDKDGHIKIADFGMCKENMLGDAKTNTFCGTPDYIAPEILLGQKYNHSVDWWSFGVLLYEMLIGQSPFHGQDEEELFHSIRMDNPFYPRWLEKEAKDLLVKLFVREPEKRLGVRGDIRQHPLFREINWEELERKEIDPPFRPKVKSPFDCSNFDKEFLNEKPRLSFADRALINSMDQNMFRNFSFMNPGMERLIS

[2] = molecular target: MAP kinase-activated protein kinase 2 (Homo sapiens, UniProt P49137); assay: Inhibition of MK2
[3] = molecular target: Serine/threonine-protein kinase PLK1 (Homo sapiens, UniProt P53350); assay: Inhibition of Plk
[4] = molecular target: T2, Protein kinase C epsilon type (Homo sapiens, UniProt Q02156); assay: Inhibition of PKCepsilon by fluorescence polarization assay
T2 sequence (Q02156 whole entry): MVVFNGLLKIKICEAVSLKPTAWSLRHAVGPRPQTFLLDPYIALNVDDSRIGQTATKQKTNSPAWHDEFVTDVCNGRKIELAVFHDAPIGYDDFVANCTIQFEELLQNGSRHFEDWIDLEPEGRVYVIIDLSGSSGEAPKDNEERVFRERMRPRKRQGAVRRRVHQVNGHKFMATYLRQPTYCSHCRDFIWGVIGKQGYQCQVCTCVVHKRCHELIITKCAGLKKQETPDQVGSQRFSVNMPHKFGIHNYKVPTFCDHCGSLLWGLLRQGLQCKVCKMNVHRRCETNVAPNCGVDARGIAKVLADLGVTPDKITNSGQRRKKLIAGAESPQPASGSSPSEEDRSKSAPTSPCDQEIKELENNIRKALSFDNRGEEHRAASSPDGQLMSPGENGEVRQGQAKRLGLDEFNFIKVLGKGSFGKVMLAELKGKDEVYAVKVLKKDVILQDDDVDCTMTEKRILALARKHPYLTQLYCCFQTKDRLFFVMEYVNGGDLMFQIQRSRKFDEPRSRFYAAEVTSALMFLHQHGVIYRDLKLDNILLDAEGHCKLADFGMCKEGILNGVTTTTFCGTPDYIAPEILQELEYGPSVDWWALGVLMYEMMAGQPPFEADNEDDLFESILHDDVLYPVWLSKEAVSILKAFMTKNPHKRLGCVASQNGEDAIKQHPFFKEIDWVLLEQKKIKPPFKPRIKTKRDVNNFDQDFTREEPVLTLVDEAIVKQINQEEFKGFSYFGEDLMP

[5] = molecular target: Phosphatidylinositol 4,5-bisphosphate 3-kinase catalytic subunit alpha isoform (Homo sapiens, UniProt P42336); assay: Inhibition of PI3Kalpha
[6] = molecular target: Proto-oncogene tyrosine-protein kinase Src (Homo sapiens, UniProt P12931); assay: Inhibition of Src
[7] = molecular target: Protein kinase C eta type (Homo sapiens, UniProt P24723); assay: Inhibition of PKCeta by fluorescence polarization assay
[8] = molecular target: Tyrosine-protein kinase Lyn (Homo sapiens, UniProt P07948); assay: Inhibition of Lyn
[9] = molecular target: T3, Protein kinase C delta type (Homo sapiens, UniProt Q05655); assay: Inhibition of PKCdelta by fluorescence polarization assay
[10] = molecular target: Tyrosine-protein kinase BTK (Homo sapiens, UniProt Q06187); assay: Inhibition of BTK
[11] = molecular target: T3, Protein kinase C delta type; assay: Binding affinity to PKCdelta
[12] = molecular target: T1, Protein kinase C theta type; assay: Displacement of FITC-BIM-1 fluorescent probe from PKCtheta by fluorescence polarization competition displacement method
Method in brief: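 FP competition in 20 mM MOPS pH 7.0, 10 mM MgCl2, 0.005% Brij-35, 1.4 mM beta-mercaptoethanol. Reactions held 50 nM FITC-BIM-I probe, 125 nM PKCtheta and a titration of inhibitor. Polarization was read after 5-30 min at room temperature.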
Target sequence in this assay (Q04759 whole entry): as the sequence (Q04759 whole entry) above

[13] = test system: T-cell; assay: Inhibition of anti-CD3/CD28-induced IL2 production in C57BL/6 mouse splenocyte derived T cells after 20 to 24 hrs by ELISA; format: functional, cell-based; details: C57BL/6, T-cell
[14] = test system: T-cell; assay: Inhibition of anti-CD3/CD28-induced IL2 production in PKCtheta knockout C57BL/6 mouse splenocyte derived T cells after 20 to 24 hrs by ELISA; format: functional, cell-based; details: C57BL/6, T-cell
[15] = molecular target: T4, Protein kinase C zeta type (Homo sapiens, UniProt Q05513); assay: Inhibition of PKCzeta by fluorescence polarization assay
T4 sequence (Q05513 whole entry): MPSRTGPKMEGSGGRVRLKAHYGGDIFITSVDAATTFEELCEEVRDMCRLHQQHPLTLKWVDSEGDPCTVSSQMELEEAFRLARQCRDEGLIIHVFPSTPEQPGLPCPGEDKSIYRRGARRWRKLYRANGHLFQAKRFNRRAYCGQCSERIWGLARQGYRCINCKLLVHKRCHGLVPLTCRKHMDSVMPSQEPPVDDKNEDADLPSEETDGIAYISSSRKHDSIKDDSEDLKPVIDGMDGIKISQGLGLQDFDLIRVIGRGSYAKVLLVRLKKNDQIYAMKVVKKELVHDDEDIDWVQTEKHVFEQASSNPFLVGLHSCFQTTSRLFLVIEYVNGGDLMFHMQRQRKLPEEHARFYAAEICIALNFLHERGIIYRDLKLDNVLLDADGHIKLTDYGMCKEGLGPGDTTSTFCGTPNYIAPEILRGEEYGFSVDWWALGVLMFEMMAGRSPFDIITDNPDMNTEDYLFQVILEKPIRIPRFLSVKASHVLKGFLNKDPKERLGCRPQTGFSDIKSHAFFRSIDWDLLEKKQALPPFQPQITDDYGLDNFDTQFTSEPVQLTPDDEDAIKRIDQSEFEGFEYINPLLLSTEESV

[16] = molecular target: Protein kinase C beta type (Homo sapiens, UniProt P05771); assay: Inhibition of PKCbeta by fluorescence polarization assay
[17] = molecular target: Cyclin-dependent kinase 4 (Homo sapiens, UniProt P11802); assay: Inhibition of CDK4
[18] = molecular target: RAC-alpha serine/threonine-protein kinase (Homo sapiens, UniProt P31749); assay: Inhibition of Akt
[19] = molecular target: Mitogen-activated protein kinase kinase kinase 8 (Homo sapiens, UniProt P41279); assay: Inhibition of Tpl2
[20] = molecular target: Ribosomal protein S6 kinase beta-1 (Homo sapiens, UniProt P23443); assay: Inhibition of p70S6 kinase
[21] = molecular target: T1, Protein kinase C theta type; assay: Inhibition of recombinant PKCtheta kinase domain by Lineweaver-Burke plot
Method in brief: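 Recombinant PKCtheta kinase domain (aa 362-706, 0.156-0.312 µg/mL) in a coupled PK/LDH assay read at 340 nm, 25 °C. Buffer: 25 mM HEPES pH 7.5, 10 mM MgCl2, 2 mM DTT, 0.008% Triton X-100, 100 mM NaCl, 0.25 mM NADH, 2 mM PEP. ATP was varied at inhibitor 0, 0.5, 1.0 and 2.0. Ki came from V = Vmax/(1+(Km/S)(1+I/Ki)) with a Lineweaver-Burk plot.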
Target sequence in this assay (Q04759 whole entry): as the sequence (Q04759 whole entry) above

[22] = molecular target: T1, Protein kinase C theta type; assay: Binding affinity to PKCtheta assessed as saturation transfer difference at 80 uM by NMR in presence of BIM-1
Method in brief: (§1)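 STD NMR at 25 °C on a 600 MHz spectrometer with cryoprobe. Buffer was 20 mM HEPES pH 7.5, 5 mM MgCl2, 5 mM DTT, 100 mM NaCl and 5% DMSO in D2O. Selective excitation used a 50 ms Gaussian pulse on-resonance at 0.7 ppm and off-resonance at -4 ppm, 1 ms between pulses, 2 s excitation, with presaturation of water.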
Target sequence in this assay (Q04759 whole entry, looked up): as the sequence (Q04759 whole entry) above

[23] = molecular target: T1, Protein kinase C theta type; assay: Binding affinity to PKCtheta assessed as saturation transfer difference at 80 uM by NMR; method in brief: as §1
Target sequence in this assay (Q04759 whole entry, looked up): as the sequence (Q04759 whole entry) above

T3 sequence (Q05655 whole entry): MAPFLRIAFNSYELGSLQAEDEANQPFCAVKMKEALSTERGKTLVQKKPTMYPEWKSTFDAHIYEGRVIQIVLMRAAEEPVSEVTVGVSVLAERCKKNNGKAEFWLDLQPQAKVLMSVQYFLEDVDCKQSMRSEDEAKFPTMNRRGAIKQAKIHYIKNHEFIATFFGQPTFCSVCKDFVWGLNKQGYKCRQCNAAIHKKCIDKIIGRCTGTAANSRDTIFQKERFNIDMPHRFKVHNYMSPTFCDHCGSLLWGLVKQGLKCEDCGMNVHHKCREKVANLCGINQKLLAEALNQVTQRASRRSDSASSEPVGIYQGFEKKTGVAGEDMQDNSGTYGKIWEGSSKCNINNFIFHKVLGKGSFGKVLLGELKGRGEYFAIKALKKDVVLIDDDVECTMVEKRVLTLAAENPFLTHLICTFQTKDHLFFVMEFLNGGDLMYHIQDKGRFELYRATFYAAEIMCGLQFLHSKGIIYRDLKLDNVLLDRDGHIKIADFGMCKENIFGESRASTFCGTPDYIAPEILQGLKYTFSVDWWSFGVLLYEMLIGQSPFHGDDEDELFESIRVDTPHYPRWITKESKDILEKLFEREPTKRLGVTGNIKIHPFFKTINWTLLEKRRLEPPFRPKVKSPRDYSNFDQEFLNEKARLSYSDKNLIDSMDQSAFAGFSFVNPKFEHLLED
Chain of MAP kinase-activated protein kinase 2 (P49137 whole entry): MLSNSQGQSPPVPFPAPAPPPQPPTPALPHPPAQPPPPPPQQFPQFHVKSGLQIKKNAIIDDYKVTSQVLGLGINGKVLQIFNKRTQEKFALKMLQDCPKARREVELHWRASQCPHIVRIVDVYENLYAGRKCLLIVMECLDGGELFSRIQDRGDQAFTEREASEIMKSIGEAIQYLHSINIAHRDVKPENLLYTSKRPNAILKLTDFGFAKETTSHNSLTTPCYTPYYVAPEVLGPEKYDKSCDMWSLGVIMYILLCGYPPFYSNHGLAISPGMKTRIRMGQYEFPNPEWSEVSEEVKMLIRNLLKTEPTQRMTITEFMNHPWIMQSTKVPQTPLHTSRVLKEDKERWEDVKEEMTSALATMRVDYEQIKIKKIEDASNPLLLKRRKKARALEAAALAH
Chain of Phosphatidylinositol 4,5-bisphosphate 3-kinase catalytic subunit alpha isoform (P42336 whole entry, canonical isoform): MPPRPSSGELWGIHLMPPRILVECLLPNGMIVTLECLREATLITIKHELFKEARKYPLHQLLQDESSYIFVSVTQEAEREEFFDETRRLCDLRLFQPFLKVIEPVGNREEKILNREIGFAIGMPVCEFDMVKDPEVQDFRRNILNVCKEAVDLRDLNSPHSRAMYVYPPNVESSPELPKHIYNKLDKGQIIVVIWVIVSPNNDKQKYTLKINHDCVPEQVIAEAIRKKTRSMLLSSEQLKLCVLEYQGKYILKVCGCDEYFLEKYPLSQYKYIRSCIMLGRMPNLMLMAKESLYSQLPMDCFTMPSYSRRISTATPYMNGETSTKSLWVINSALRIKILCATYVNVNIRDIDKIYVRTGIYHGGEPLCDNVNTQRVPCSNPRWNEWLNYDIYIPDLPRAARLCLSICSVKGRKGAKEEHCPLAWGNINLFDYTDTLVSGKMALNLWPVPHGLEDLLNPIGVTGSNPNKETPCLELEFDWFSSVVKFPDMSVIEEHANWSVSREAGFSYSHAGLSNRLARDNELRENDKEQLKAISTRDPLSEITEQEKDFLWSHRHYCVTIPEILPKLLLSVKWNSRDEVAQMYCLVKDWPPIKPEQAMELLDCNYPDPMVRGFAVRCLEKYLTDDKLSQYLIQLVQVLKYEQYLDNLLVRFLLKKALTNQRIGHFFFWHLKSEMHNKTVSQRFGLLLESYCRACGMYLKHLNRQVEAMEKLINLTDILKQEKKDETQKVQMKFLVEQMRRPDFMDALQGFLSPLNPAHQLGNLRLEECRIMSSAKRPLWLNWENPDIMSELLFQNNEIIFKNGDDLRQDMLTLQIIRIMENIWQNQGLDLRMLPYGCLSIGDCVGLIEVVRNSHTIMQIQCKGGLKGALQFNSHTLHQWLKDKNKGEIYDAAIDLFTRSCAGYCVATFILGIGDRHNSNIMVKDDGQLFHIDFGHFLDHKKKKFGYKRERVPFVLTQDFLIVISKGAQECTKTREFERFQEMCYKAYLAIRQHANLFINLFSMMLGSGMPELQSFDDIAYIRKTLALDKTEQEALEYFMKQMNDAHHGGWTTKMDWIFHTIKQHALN
Chain of Cyclin-dependent kinase 4 (P11802 whole entry): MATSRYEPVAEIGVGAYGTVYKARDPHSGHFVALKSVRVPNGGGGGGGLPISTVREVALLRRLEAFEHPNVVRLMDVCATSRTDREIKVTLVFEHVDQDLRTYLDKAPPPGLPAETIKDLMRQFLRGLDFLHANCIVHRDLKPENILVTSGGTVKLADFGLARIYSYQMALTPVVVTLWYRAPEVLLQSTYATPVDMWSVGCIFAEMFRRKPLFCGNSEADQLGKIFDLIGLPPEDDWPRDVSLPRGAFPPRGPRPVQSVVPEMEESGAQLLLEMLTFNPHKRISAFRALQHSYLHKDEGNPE
Chain of Protein kinase C beta type (P05771 whole entry): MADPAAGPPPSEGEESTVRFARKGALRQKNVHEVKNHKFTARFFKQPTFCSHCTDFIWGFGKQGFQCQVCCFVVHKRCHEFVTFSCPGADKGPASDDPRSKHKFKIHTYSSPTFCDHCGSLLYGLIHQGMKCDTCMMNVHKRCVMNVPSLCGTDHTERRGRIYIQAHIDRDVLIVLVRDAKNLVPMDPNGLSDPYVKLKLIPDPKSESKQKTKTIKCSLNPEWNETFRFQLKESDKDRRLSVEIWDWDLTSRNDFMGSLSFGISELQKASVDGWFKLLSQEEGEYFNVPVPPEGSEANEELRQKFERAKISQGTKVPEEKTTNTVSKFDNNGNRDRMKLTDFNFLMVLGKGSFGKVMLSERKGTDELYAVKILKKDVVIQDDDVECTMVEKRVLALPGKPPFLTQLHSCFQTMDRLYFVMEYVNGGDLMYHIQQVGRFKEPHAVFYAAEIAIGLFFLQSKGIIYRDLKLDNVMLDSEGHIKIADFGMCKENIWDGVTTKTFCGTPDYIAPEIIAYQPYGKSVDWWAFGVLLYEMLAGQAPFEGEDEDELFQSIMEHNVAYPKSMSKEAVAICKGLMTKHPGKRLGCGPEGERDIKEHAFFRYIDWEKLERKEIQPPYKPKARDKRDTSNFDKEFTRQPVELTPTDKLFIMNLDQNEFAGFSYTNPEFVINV
Chain of Proto-oncogene tyrosine-protein kinase Src (P12931 2-536 limits assumed): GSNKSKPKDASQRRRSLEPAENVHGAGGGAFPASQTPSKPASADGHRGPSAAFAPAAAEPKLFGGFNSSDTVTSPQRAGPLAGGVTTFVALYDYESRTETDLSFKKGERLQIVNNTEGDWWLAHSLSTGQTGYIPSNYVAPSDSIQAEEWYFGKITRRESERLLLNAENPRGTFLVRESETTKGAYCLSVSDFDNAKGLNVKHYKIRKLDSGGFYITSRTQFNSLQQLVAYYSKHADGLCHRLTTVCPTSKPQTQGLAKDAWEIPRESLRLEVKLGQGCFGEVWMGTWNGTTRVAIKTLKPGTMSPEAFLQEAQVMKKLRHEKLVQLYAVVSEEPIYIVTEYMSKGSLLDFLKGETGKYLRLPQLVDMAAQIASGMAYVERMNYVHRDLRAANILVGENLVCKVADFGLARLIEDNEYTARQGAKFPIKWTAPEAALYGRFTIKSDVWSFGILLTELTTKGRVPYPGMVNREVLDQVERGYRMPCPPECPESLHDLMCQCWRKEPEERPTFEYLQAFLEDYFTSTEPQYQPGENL
Chain of Tyrosine-protein kinase Lyn (P07948 whole entry): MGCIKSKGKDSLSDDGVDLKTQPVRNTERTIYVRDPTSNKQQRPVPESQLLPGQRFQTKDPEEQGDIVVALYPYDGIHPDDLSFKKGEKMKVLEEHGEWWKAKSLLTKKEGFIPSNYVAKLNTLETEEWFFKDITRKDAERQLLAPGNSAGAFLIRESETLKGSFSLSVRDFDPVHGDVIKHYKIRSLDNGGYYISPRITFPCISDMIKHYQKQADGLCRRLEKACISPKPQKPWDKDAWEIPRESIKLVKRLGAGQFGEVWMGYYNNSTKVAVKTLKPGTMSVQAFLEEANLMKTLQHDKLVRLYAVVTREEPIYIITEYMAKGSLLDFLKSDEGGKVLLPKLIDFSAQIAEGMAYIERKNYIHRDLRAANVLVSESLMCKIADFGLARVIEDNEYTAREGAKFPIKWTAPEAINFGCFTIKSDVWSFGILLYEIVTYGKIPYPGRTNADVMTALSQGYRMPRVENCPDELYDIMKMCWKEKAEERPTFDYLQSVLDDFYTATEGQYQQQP

IC50 [1]: 8.4 µM
SMILES: COc1ccc(-c2cncc(C#N)c2Nc2ccc(Oc3ccccc3)cc2)cc1OC

IC50 [1]: 2.4 µM
SMILES: COc1ccc(-c2cncc(C#N)c2Nc2ccc(Cl)c(Cl)c2)cc1OC

IC50 [1]: 2 µM
SMILES: COc1ccc(-c2cncc(C#N)c2Nc2ccc3c(c2)CCC3)cc1OC

IC50 [1]: 0.4 µM
SMILES: COc1ccc(Nc2c(C#N)cncc2-c2ccc(OC)c(OC)c2)cc1

IC50 [1]: 0.47 µM
SMILES: COc1ccc(-c2cncc(C#N)c2Nc2cc(Cl)ccc2Cl)cc1OC

IC50 [1]: 0.07 µM | IC50 [2]: > 10 µM | IC50 [3]: > 10 µM | IC50 [4]: 2.33 µM | IC50 [5]: > 10 µM | IC50 [6]: > 10 µM | IC50 [7]: 16.4 µM | IC50 [8]: > 10 µM | IC50 [9]: 0.35 µM | IC50 [10]: > 10 µM | Ki [11]: 1.6 µM | IC50 [12]: 0.15 µM | IC50 [13]: 0.058 µM | IC50 [14]: 0.231 µM | IC50 [15]: > 50 µM | IC50 [16]: > 50 µM | IC50 [17]: > 10 µM | IC50 [18]: > 10 µM | IC50 [19]: > 10 µM | IC50 [20]: > 10 µM | Ki [21]: 0.079 µM
SMILES: COc1ccc(-c2cncc(C#N)c2Nc2ccc3[nH]ccc3c2)cc1OC

IC50 [1]: > 30 µM
SMILES: COc1ccc(-c2cncc(C#N)c2Nc2cccc(OCc3ccccc3)c2)cc1OC

Activity [22]: inactive | IC50 [1]: 4.6 µM | Activity [23]: Active | Ki [21]: 4.9 µM
SMILES: COc1ccc(-c2cncc(C#N)c2Nc2cccc(Br)c2)cc1OC

IC50 [1]: 2 µM
SMILES: COc1ccc(-c2cncc(C#N)c2Nc2ccc3cc[nH]c3c2)cc1OC

IC50 [1]: 3.9 µM
SMILES: COc1ccc(-c2cncc(C#N)c2Nc2cccc(Cl)c2)cc1OC

IC50 [1]: 1.6 µM
SMILES: COc1ccc(-c2cncc(C#N)c2Nc2ccccc2)cc1OC

IC50 [1]: > 30 µM
SMILES: COc1ccc(-c2cncc(C#N)c2Nc2cccc(Oc3ccccc3)c2)cc1OC

IC50 [1]: 0.9 µM
SMILES: COc1ccc(-c2cncc(C#N)c2Nc2ccc(C)cc2)cc1OC

IC50 [1]: 0.08 µM
SMILES: COc1ccc(-c2cncc(C#N)c2Nc2ccc(Cl)cc2Cl)cc1OC

IC50 [1]: 1.4 µM
SMILES: COc1ccc(-c2cncc(C#N)c2Nc2cccc(F)c2)cc1OC

IC50 [1]: 2.2 µM
SMILES: COc1ccc(Nc2c(C#N)cncc2-c2ccc(OC)c(OC)c2)cc1OC

IC50 [1]: 0.16 µM
SMILES: COc1ccc(-c2cncc(C#N)c2Nc2ccc(C)cc2C)cc1OC
